DAT uptake mod = human DAT dopamine uptake with cocaine, either direction; Q01959; LLC-PK1 hDAT cells, [14C]-dopamine uptake with cocaine IC80; actives deviate in either direction; B-score at 10 µM; 1.3% of 110,000 active;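 active = Z score or B-score, a plate-position-corrected score, falls beyond the plate's 99.7% confidence bounds, in either direction; inactive = both scores lie inside the 99.7% bounds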;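 also: scored against the spread of the other compound wells on the same plate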
tolC growth inh = blocks growth of E. coli BW25113 tolC mutant. OD615. growth inhibition, % at 10 µM (by protocol). 2.2% of 65,000 active;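 active = growth inhibition at or above a cutoff equal to the mean over every tested compound plus 3 SD, cut at about 60% in these data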;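 also: growth measured after 20 h incubation at 37 °C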
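Test system: tolC-deleted E. coli BW25113; medium: LB with kanamycin 50 µg/mL; compound: single-point testing at 10 µM; incubation: 20 h compound exposure of bacteria at 37 °C; signal: OD at 615 nm; evaluation: growth inhibition in percent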
PostGolgi yeast = growth inhibition of a yeast mutant, post-Golgi transport screen | post-Golgi transport phenotypic cell assay | inhibition, % at 10 µM | 0.9% of 98,000 active;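 also: yeast cells grown in 1536-well plates; yeast grown about 18 h at 30C before absorbance read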
E coli WT exp = blocks growth of wild type E. coli BW25113. OD600 absorbance. growth inhibition, % at 100 µM. 0.15% of 98,000 active. AID 710;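 active = growth inhibition above about 50% at one test dose, limit read from the data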;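 also: growth measured after 20 h incubation at 37 °C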
D1 allo mod = allosteric modulators of human D1 dopamine receptor | P21728 | HEK293 D1, CRE-luciferase, dopamine EC30 potentiation; actives deviate in either direction | B-score at 10 µM | 5.9% of 58,000 active;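 active = luminescence count or its row- and column-corrected plate score outside the 99.7% band of the plate's sample wells, on either side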
Target sequence (P21728 whole entry, looked up): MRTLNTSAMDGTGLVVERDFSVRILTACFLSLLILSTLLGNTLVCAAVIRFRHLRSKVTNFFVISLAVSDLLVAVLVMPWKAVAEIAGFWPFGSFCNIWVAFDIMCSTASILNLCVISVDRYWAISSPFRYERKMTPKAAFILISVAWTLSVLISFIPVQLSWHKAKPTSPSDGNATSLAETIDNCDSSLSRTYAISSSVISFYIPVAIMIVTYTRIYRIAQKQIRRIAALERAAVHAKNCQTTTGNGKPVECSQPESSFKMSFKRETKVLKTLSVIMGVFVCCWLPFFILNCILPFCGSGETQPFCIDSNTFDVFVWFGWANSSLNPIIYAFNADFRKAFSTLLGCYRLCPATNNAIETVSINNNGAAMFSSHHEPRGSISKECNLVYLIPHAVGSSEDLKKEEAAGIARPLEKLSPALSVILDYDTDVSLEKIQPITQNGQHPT
PostGolgi ctrl = growth of the yeast control strain, post-Golgi counter-screen. efflux-deficient yeast background strain, growth absorbance A615, 16 h. inhibition, % at 10 µM. 5% of 98,000 active. AID 738
Starred values were filed as active, the others as inactive; / = no result given. Rows were chosen to be rich in hits. Some 9.3% of all compounds tested hit in one or more screens of this group. Rule as the data show it, unless noted: active = inhibition above about 30%; inactive = the rest.

SMILES	DAT uptake mod	tolC growth inh	PostGolgi yeast	E coli WT exp	D1 allo mod	PostGolgi ctrl
CCOC(=O)c1cnn(-c2ccccc2)c1-n1cccc1C(=O)C(=O)Nc1ccc(F)cc1	0.24	/	-10	-6	/	18
O=C(Cn1cccc1C(=O)c1ccccc1)NCc1ccco1	-0.8	-3	1	-2	-3.5*	26
CCNc1cc(=O)n(C)c(=O)n1C	-0.073	-12	4	-1	-0.33	-9
CCOC(=O)CN1C(=O)N[C@@H](c2cccc(F)c2)C(C(=O)OC)=C1C	0.056	/	/	/	/	/
COc1ccc(Cl)cc1-c1nc(-c2ccncc2)no1	-1.1	-1	6	-4	/	3
c1csc(C2=Nn3c(nnc3-c3ccncc3)SC2)c1	-0.028	/	4	1	/	3
Clc1ccccc1-c1nnc2sc(-c3ccc4c(c3)OCO4)nn12	0.57	-7	4	24	2.5	11
CC1CC(C)CN(C(=O)c2ccc3c(c2)N(Cc2ccccc2)CCS3)C1 (configuration not stated)	1	/	88*	-22	/	75*
Cc1nn(Cc2ccc(Cl)cc2)c(C)c1NC(=O)c1noc2c1CCc1ccccc1-2	1	/	-1	-8	/	42*
Cc1ccc(-n2nnnc2SCc2nnc(-c3ccccc3Br)o2)c(C)c1	-0.83	35	-1	-8	-0.62	47*
Cc1cc(NC(=O)CCCC(=O)NCc2cccs2)no1	-0.11	-13	-1	-3	-0.14	5
O=C(NCc1ccc2c(c1)OCO2)c1ccc(COc2cccc(Cl)c2)o1	/	79*	6	22	0.12	60*
Cc1cc(C)c2cc(CN(CC3CCCO3)S(=O)(=O)c3ccc4c(c3)OCCO4)c(=O)[nH]c2c1 (configuration not stated)	1	67*	13	-4	/	9
CC(=Nc1cccc(C)c1)c1sc2ccccc2c1O	0.81	/	4	1	/	7
Cc1cc(-c2ccccc2)nc(N(C)NC(=O)c2c(F)cccc2F)c1S(C)(=O)=O	-0.049	/	4	-11	/	30*
COc1cccc(-c2nc(NC(C)C)c3ccccc3n2)c1O	2.3	24	-5	-13	/	75*
CC(=O)Oc1ccccc1C(=O)Oc1ccc(/C=N/n2cnnc2)cc1	1.7	4	3	-3	-3.3*	11
CC(=O)Nc1sc2c(c1CN1CCN(c3ccc(F)cc3)CC1)CCCC2	-0.41	/	3	-4	/	10
NC(=O)c1c(NC(=O)c2cccs2)sc2c1CCCCCC2	0.17	30	10	-6	0.3	68*
CCn1cc(C(=O)NCc2ccc3c(c2)OCO3)c(=O)c2cc(F)c(N3CCN(C(=O)c4ccco4)CC3)cc21	1.6	/	-7	73*	/	0
Cc1cc(C)c2c(n1)nn1c(C)c(CCC(=O)NCc3ccco3)c(C)nc21	0.046	-7	-1	1	-1	3
O=C(NC(=S)Nc1ccccc1)c1csnn1	-0.28	/	-3	2	/	-5
CCOc1ccc(N(CC(=O)Nc2cccc(OC)c2)S(=O)(=O)c2c(C)noc2C)cc1	0.91	70*	0	-21	-0.6	9
CCCCCSc1nc2c(c(=O)[nH]c(=O)n2C)n1C(C)C	-0.05	12	0	2	/	15
O=[N+]([O-])c1ccc(N2CCN(CCO)CC2)cc1Sc1nc2ccccc2[nH]1	/	/	1	1	/	5
SMILES	DAT uptake mod	tolC growth inh	PostGolgi yeast	E coli WT exp	D1 allo mod	PostGolgi ctrl
O=C(Nc1cccnc1)c1ccc(S(=O)(=O)N2CCCCCC2)cc1	1.2	/	-5	-2	/	19
CCC(C)NC(=O)C1CCN(S(=O)(=O)c2ccc(OC)cc2)CC1 (configuration not stated)	-0.51	/	1	-5	/	0
COc1nc(Nc2cccc(C)c2)nc(N2CCCCC2)n1	/	8	5	2	0.099	36*
CC(C)Cc1nc2oc3c(N4CCN(CCO)CC4)ncnc3c2c2c1CCCC2	2.4*	39	2	-14	2	15
Cc1csc(NC(=O)c2nc(-c3ccccc3)n(-c3ccccc3)n2)n1	1.6	1	38*	-6	0.078	8
COc1ccc(S(=O)(=O)Cc2ccc(C(=O)N3CCN(c4ccc(Cl)cc4)CC3)o2)cc1	-0.32	23	-1	-18	-0.83	37*
CC1CCN(c2ccc3c(c2)S(=O)(=O)c2ccccc2C3=O)CC1	-0.063	/	/	/	/	/
CCCCOn1c(C)c(C(=O)OCC)c2c3nonc3ccc21	-0.8	66*	/	/	-0.043	/
Cc1ccc(NC(=O)c2sc3ccccc3c2Cl)nc1	-0.39	/	-1	-17	/	31*
Cc1ccccc1N(CC(=O)N/N=C/c1ccc(F)cc1)C(=O)c1ccccc1	1.3	/	8	-4	/	16
CC(C)CCNc1nc2c(c(=O)n(Cc3cccc(F)c3)c(=O)n2C)n1C	2.7	42	0	9	0.032	41*
Brc1cccc(-c2nnc3n2CCCCC3)c1	0.37	-15	-7	7	-1.2	20
Cc1ccc2nc(NC(=O)CCn3c(=O)sc4ccccc43)sc2c1	2	/	5	1	/	70*
COc1ccc(OC)c(NC(=O)Nc2ccc(Cl)cc2)c1	-0.74	/	-3	1	/	41*
CCOC(=O)c1ccccc1NC(=O)CSc1nnnn1C1CCCCC1	-0.3	72*	14	-11	0.06	19
Cc1ccc(CN2CCSc3ccc(C(=O)N4CCN(c5ncccn5)CC4)cc32)cc1	-1	68*	2	-12	0.43	64*
O=C(Cc1ccccc1)N[C@@H](Cc1ccc(O)cc1)C(=O)O	-1.3	/	/	/	/	/
CCCCNC(=O)c1cn(C)c2ccc(S(=O)(=O)N3CCOCC3)cc2c1=O	/	-3	/	/	-0.39	/
Cn1cc(/C=N/n2cnc3sc4c(c3c2=O)CCCC4)c2ccccc21	0.92	35	-1	-8	-0.16	21
Cc1cc(C)cc(N2CCCn3c2nc2c3c(=O)n(CC(=O)OCc3ccccc3)c(=O)n2C)c1	0.17	26	15	24	-1.1*	5
CCOC(=O)C1=C(C)N(CCCC(=O)O)C(=O)NC1c1cccs1 (configuration not stated)	0.48	/	/	/	/	/
CCc1cc(C(=O)Cc2ccc(F)cc2)c(O)cc1O	/	91*	/	/	-0.066	/
O=C(/C=C/Nc1cccc(O)c1)c1ccccc1	1.1	-2	-2	-3	-8.7*	5
Cc1ccc(SCCNS(=O)(=O)c2ccc(F)cc2)cc1	1.1	10	-4	-6	0.11	48*
COC(=O)c1sccc1NC(=O)Nc1cccc(Cl)c1Cl	-0.3	/	-3	-6	/	34*
CC(C)OCCCn1c(=N)c(C(N)=S)cc2c(=O)n3ccccc3nc21	-0.013	7	24	-2	/	-1
CCN(c1ccccc1)S(=O)(=O)c1ccc2[nH]cc(C(=O)NCCOC)c(=O)c2c1	0.74	1	4	-11	-2	-1

Screens as filed in PubChem BioAssay.
